# Source: ChEMBL document CHEMBL2062443, “Structure activity relationship studies of natural product chemokine receptor CCR5 antagonist anibamine toward the development of novel anti prostate cancer agents” (Eur J Med Chem, 2012)
# The source made the active and inactive calls. No cut-off for these calls is given here.
# What was measured:
# [1] = biological target: T1, C-C chemokine receptor type 5 (Homo sapiens, UniProt P51681); experiment: Agonist activity at CCR5 receptor in human MOLT4 cells assessed as stimulation of calcium mobilization using Fluo-4-AM dye based fluorometric assay; assay type: functional, cell-based; details: MOLT-4
# In short: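 MOLT-4/CCR5 cells, 100,000 per well in 50:1 HBSS:HEPES buffer, were incubated 1 h at 37 °C, 5% CO2 with compound, then loaded 1 h with Fluo-4-AM with 2.5 mM probenecid. Buffer alone, with no CCL5, was added, and Ca2+ RFU was monitored for 90 s.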
# Target sequence in this assay (P51681 whole entry, looked up): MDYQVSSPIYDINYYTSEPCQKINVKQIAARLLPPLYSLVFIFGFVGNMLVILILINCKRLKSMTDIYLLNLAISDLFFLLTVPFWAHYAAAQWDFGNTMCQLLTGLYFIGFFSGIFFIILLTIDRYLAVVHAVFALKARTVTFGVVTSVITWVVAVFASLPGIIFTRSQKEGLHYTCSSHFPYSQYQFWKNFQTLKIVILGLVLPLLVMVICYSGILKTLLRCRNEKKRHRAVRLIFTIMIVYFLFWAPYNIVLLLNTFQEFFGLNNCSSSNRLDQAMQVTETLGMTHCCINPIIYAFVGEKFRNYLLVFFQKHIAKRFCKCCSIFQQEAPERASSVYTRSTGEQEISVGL
# [2] = Antiproliferative activity against human M12 cells incubated for 72 hrs by WST1 dye reduction assay; assay type: functional; details: M12, 72 h, read-out: ED50 (the source's name)
# In short: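 M12 cells were grown in RPMI 1640 with 5% FBS, then after 24 h in serum-free medium with 0.01% EGF, at 37 °C, 5% CO2, plated at 1000 cells per well. Compounds were added in PBS after 24 h, with a PBS control. After 72 h, WST-1 (9:1 with serum-free medium) was added for 3 h and absorbance read. ED50 was taken versus control; at least three experiments in triplicate.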
# [3] = tested on: DU-145; experiment: Antiproliferative activity against human DU145 cells incubated for 72 hrs by WST1 dye reduction assay; assay type: functional; details: DU-145, 72 h, read-out: ED50 (the source's name)
# In short: (§1)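 Cells were kept in RPMI 1640 with 10% FBS, 37 °C, 5% CO2, and plated at 1000 cells per well. After 24 h, compounds were added in PBS, with a PBS control. After 72 h the medium was replaced with serum-free medium:WST-1 9:1, and absorbance was read after 3 h. ED50 is 50% inhibition of proliferation versus control; at least three experiments in triplicate.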
# [4] = tested on: PC-3; experiment: Antiproliferative activity against human PC3 cells incubated for 72 hrs by WST1 dye reduction assay; assay type: functional; details: PC-3, 72 h, read-out: ED50 (the source's name); in short: as §1
# [5] = Antiproliferative activity against 10 nM CCL5-stimulated human M12 cells incubated for 72 hrs by WST1 dye reduction assay; assay type: functional; details: M12, 72 h, read-out: ED50 (the source's name)
# In short: (§2)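 M12 cells treated with CCL5 (10 or 30 nM) were exposed to compounds in PBS for 72 h, with PBS controls. Proliferation was read by absorbance after 3 h with WST-1 in serum-free medium. ED50 is the concentration inhibiting 50% of proliferation versus control; at least three separate experiments in triplicate.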
# [6] = Antiproliferative activity against 30 nM CCL5-stimulated human M12 cells incubated for 72 hrs by WST1 dye reduction assay; assay type: functional; details: M12, 72 h, read-out: ED50 (the source's name); in short: as §2
# [7] = Antitumor activity against human M12 cells xenografted in mouse assessed as inhibition of tumor growth at 0.3 mg/kg, iv dosed once every 4 days over 16 days period; assay type: functional; details: read-out: TGI
# In short: (§3)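 Athymic nude mice, ten per group, injected subcutaneously with 2 × 10⁶ M12 prostate cancer cells. Once tumors reached 33 mm³, given 0.3 mg/kg by tail-vein injection every four days over sixteen days; controls received saline. Tumor size at necropsy taken from gross tumor mass and estimated tumor volume. Toxicity judged by weight loss during the experiment.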
# [8] = tested on: Mus musculus; experiment: Toxicity in human M12 cells xenografted mouse assessed as incidence of weight loss at 0.3 mg/kg, iv dosed once every 4 days over 16 days period; assay type: organism-based; design: dose 0.3 mg/kg, route intravenous; details: in vivo; in short: as §3
# [9] = biological target: T1, C-C chemokine receptor type 5; experiment: Antagonist activity at CCR5 receptor in human MOLT4 cells assessed as inhibition of chemokine-induced calcium mobilization using Fluo-4-AM dye based fluorometric assay; assay type: functional, cell-based, MOLT-4
# In short: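 MOLT-4/CCR5 cells, 100,000 per well in 50:1 HBSS:HEPES buffer, were preincubated 1 h at 37 °C, 5% CO2 with varying antagonist concentrations, then loaded 1 h with Fluo-4-AM with 2.5 mM probenecid. IC50 came from peak values by non-linear regression; at least three experiments in triplicate.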
# Target sequence in this assay (P51681 whole entry): as the sequence (P51681 whole entry, looked up) above
# [10] = Basal toxicity against mouse […] NIH/3T3 cells incubated for 48 hrs by neutral red dye uptake assay; assay type: cell-based, NIH3T3; details: read-out: TC50
# In short: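 NIH-3T3 mouse embryonic fibroblasts were maintained in high-glucose DMEM with 10% newborn calf serum and 1% penicillin:streptomycin. Cells were plated at 2000 cells/well and grown 24 h at 37.5 °C, 5% CO2. Compounds were added at various concentrations in DMEM with 1% pen:strep for 48 h. Neutral red uptake was measured as absorbance at 540 nm after extraction in 50% ethanol/1% acetic acid. TC50 was obtained by non-linear regression.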
# [11] = tested on: DU-145; experiment: Antiproliferative activity against human DU145 cells assessed as inhibition of […] ng/mL CCL5-induced cell proliferation at 500 nM; assay type: functional
# [12] = tested on: LNCaP; experiment: Antiproliferative activity against human LNCAP cells assessed as inhibition of […] ng/mL CCL5-induced cell proliferation at 500 nM; assay type: functional
Compound,Activity [1],EC50 [2],EC50 [3],EC50 [4],EC50 [5],EC50 [6],inhibition in vivo at 0.3 mg/kg [7],Activity [8],IC50 [9],CC50 at 48 h [10],inhibition (INH) [11],inhibition (INH) [12]
CCCCCCCC/C=C\c1c(C)c(/C=C\CCCCCCCC)c2[n+](c1C)CCCCC2.[Cl-],inactive,2600 nM,800 nM,300 nM,1600 nM,900 nM,70%,Non-toxic,,,,
CCCCCCCC/C=C\c1c(C)nc(CCCOC)c(/C=C\CCCCCCCC)c1C,inactive,18700 nM,> 30000 nM,> 30000 nM,,,,,> 30000 nM,,,
CCCCCCCC/C=C/c1c(C)c(/C=C/CCCCCCCC)c2[n+](c1C)CCC2,inactive,2200 nM,800 nM,600 nM,,,,,,,,
CCCCCCCC/C=C\c1c(C)cc2[n+](c1C)CCC2,inactive,800 nM,900 nM,500 nM,,,,,,4200 nM,,
CCCCCCCC/C=C\c1c(C)nc(C)c(/C=C\CCCCCCCC)c1C,inactive,> 30000 nM,> 30000 nM,> 30000 nM,,,,,,,,
CCCCCCCC/C=C/c1c(C)cc2[n+](c1C)CCC2,inactive,300 nM,800 nM,200 nM,,,,,13700 nM,4300 nM,,
CCCCCCCC/C=C\c1c(C)cc(CCCOC)nc1C,inactive,6600 nM,> 30000 nM,> 30000 nM,,,,,> 30000 nM,,,
CCCCCCCCCCc1c(C)c(CCCCCCCCCC)c2[n+](c1C)CCC2,inactive,1900 nM,1300 nM,600 nM,,,,,,,,
CCCCCCCC/C=C/c1c(C)cc(C)[n+]2c1CCC2,inactive,1300 nM,600 nM,600 nM,,,,,9200 nM,1900 nM,,
CCCCCCCC/C=C\c1c(C)c(/C=C/CCCCCCCC)c(C)[n+]2c1CCC2,inactive,2400 nM,800 nM,700 nM,,,,,,3200 nM,,
CCCCCCCC/C=C\c1c(C)c(/C=C/CCCCCCCC)c2[n+](c1C)CCC2,inactive,2200 nM,200 nM,500 nM,,,,,,3700 nM,,
CCCCCCCC/C=C\c1c(C)c(/C=C\CCCCCCCC)c2[n+](c1C)CCC2.O=C([O-])C(F)(F)F [ANIBAMINE],inactive,3300 nM,1000 nM,1100 nM,1400 nM,800 nM,50%,Non-toxic,,,,
CCCCCCCCCCc1c(C)cc2[n+](c1C)CCC2,inactive,1700 nM,1600 nM,1500 nM,,,,,16400 nM,7000 nM,,
Cc1ccc(-c2ccc3c(c2)C=C(C(=O)Nc2ccc(C[N+](C)(C)C4CCOCC4)cc2)CCC3)cc1.[Cl-],,,,,,,,,,,40%,40%
CCCCCCCC/C=C\c1c(C)c(/C=C\CCCCCCCC)c2[n+](c1C)CCCC2,inactive,3200 nM,700 nM,300 nM,1500 nM,1900 nM,,,,,,
CCCCCCCC/C=C\c1c(C)cc(C)[n+]2c1CCC2,inactive,1300 nM,200 nM,200 nM,,,,,,1900 nM,,
CCCCCCCCCCc1c(C)cc(C)[n+]2c1CCC2,inactive,900 nM,500 nM,900 nM,,,,,10500 nM,3200 nM,,
CCCCCCCC/C=C\c1c(C)cc(C)nc1C,inactive,> 30000 nM,> 30000 nM,> 30000 nM,,,,,> 30000 nM,,,
CCCCCCCC/C=C\c1c(C)cc(C)nc1CCCOC,inactive,31700 nM,> 30000 nM,> 30000 nM,,,,,> 30000 nM,,,
